These results are taken from ChEMBL document CHEMBL3769403, “Carbonic anhydrase activators: Activation of the β-carbonic anhydrase from Malassezia globosa with amines and amino acids” (Bioorg Med Chem Lett, 2016).

In one assay the test system is Malassezia globosa. Nature of the assay: Activation of Malassezia globosa beta-carbonic anhydrase incubated for 15 mins prior to testing by stopped flow CO2 hydrase method.
Details: not given
The method in brief:
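Recombinant M. globosa β-CA (12.1 nM in assay; enzymes 10-14 nM) preincubated with activator 15 min at room temperature. CO2 hydration followed 10 s at 25 °C by stopped-flow, phenol red 0.2 mM at 557 nm, 20 mM Tris pH 8.3, 20 mM NaClO4; CO2 0.17-17 mM. Initial velocities from the first 5-10% of at least six traces, uncatalyzed rate subtracted; KA from the competitive steady-state equation; mean of 3 assays.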
As for `NCc1ccccn1`, the KA stood at 6.12 µM.

Turning to `N[C@@H](Cc1c[nH]c2ccccc12)C(=O)O`, the KA was found to be 10.1 µM. The same measure, in the same setting: next, `N[C@H](Cc1ccccc1)C(=O)O`: 10.7 µM; `Nc1ccc(C[C@H](N)C(=O)O)cc1`: 13.4 µM; `CNC[C@H](O)c1ccc(O)c(O)c1`: 0.72 µM. The same measure, in the same setting: next, `N[C@H](Cc1ccc(O)c(O)c1)C(=O)O`: 13.7 µM. Still for that read-out and setting: in the case of `NCCN1CCOCC1` it was 5.82 µM. `N[C@H](Cc1ccc(O)cc1)C(=O)O` showed a KA of 25.1 µM. With `N[C@H](Cc1c[nH]cn1)C(=O)O`, the KA turned out to be 18.1 µM. Molecule `NCCc1ccccn1` returned a KA of 7.3 µM.

Molecule `N[C@H](Cc1c[nH]c2ccccc12)C(=O)O` came in with a KA of 12.5 µM. On the same count and under the same terms, next, `NCCc1c[nH]cn1`: 10.9 µM; `N[C@@H](Cc1ccc(O)c(O)c1)C(=O)O`: 8.31 µM. `N[C@@H](Cc1ccccc1)C(=O)O` displayed a KA of 34.1 µM. Same read-out and setting: in the case of `NCCc1c[nH]c2ccc(O)cc12` it was 14.2 µM; in that of `N[C@@H](Cc1ccc(O)cc1)C(=O)O`, 15.7 µM. The molecule `NCCN1CCNCC1` registered a KA of 0.81 µM.

As to `N[C@@H](Cc1c[nH]cn1)C(=O)O`, the KA turned out to be 29.3 µM. Same read-out and setting: in the case of `NCCc1ccc(O)c(O)c1` it was 9.43 µM.

The subject of another assay is Malassezia globosa. The conditions noted are these: 10 uM.
As to `NCCc1c[nH]cn1`, the kcat came to 18.5 ×10⁵ /s.
